According to ChEMBL document CHEMBL1123436, “Comparative toxicities and analgesic activities of three monomethylated analogues of acetaminophen” (J Med Chem, 1986):

Columns and labels:
Mus musculus [1] = assay: (§1) Hepatotoxicity in Swiss-Webster Mice Caused by compound at 750 mg/kg (i.p.) dose; type: functional, organism-based; parameters: dose 750 mg/kg
Procedure, shortened: (§2)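 Male Swiss-Webster mice (20 g), groups of 10, were given a single ip dose of drug in saline with no pretreatment. Survivors were decapitated at 24 h and counted. Plasma ALT was measured, and liver sections (formalin-fixed, paraffin, H&E) were scored for necrosis severity in survivors. Values are means ± SE.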

[2] = Hepatotoxicity in Swiss-Webster Mice Caused by compound at 400 mg/kg (i.p.) (phenobarbital pretreated animals)dose; 4/10; type: functional, Mus musculus; details: route intraperitoneal
Procedure, shortened: (§3)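 Male Swiss-Webster mice (20 g), groups of 10. Sodium phenobarbital (80 mg/kg ip) was given 72, 60, 48 and 24 h before drug, then drug ip in saline. At 24 h: survivors counted, plasma ALT measured, and H&E liver sections scored for necrosis in survivors. Values are means ± SE.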

Mus musculus [3] = assay: Hepatotoxicity in Swiss-Webster Mice Caused by compound at 400 mg/kg (i.p.) (pipernonyl butoxide pretreated animals)dose; type: functional; details: route intraperitoneal
Procedure, shortened: (§4)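 Male Swiss-Webster mice (20 g), groups of 10. Piperonyl butoxide (neat, single 1360 mg/kg ip dose) was given 30 min before drug, then drug ip in saline. At 24 h: survivors counted, plasma ALT measured, and H&E liver sections scored for necrosis in survivors. Values are means ± SE.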

[4] = Hepatotoxicity in Swiss-Webster Mice Caused by compound at 400 mg/kg (i.p.) (cobaltous chloride pretreated animals)dose; 8/10; type: functional, Mus musculus; details: route intraperitoneal
Procedure, shortened: (§5)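 Male Swiss-Webster mice (20 g), groups of 10. Cobaltous chloride (30 mg/kg ip) was given 48, 36, 24 and 12 h before drug, then drug ip in saline. At 24 h: survivors counted, plasma ALT measured, and H&E liver sections scored for necrosis in survivors. Values are means ± SE.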

[5] = (§6) Hepatotoxicity in Swiss-Webster Mice Caused by compound at 400 mg/kg (i.p.) (phenobarbital pretreated animals)dose; type: functional, Mus musculus; details: route intraperitoneal; procedure, shortened: as §3
Mus musculus [6] = assay: (§7) Hepatotoxicity in Swiss-Webster Mice Caused by compound at 400 mg/kg (i.p.) dose; type: functional; details: route intraperitoneal; procedure, shortened: as §2
Mus musculus [7] = assay: Hepatotoxicity in Swiss-Webster Mice Caused by compound at 400 mg/kg (i.p.) dose; 9/10; type: functional; details: route intraperitoneal; procedure, shortened: as §2
Mus musculus [8] = assay: Hepatotoxicity in Swiss-Webster Mice Caused by compound at 750 mg/kg (i.p.) dose; 4/10; type: functional; details: route intraperitoneal; procedure, shortened: as §2
Mus musculus [9] = assay: as §7; type: functional, organism-based; parameters: dose 400 mg/kg; procedure, shortened: as §2
Mus musculus [10] = assay: Hepatotoxicity in Swiss-Webster Mice Caused by compound at 1000 mg/kg (i.p.) (pipernonyl butoxide pretreated animals)dose; type: functional, organism-based; parameters: dose 1000 mg/kg; procedure, shortened: as §4
Mus musculus [11] = species on record: Mus musculus; assay: Analgesic activity determined in mice using the Bradykinin-induced Writhing test; type: functional
Procedure, shortened: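 Male CD1 mice (15–20 g), test drug given orally 15 min before bradykinin ip (4 μg in 0.2 mL sterile water), then a second bradykinin injection (0.2 μg/0.1 mL) 15 min later. Writhing was scored over the next 10 min, with control groups of 10 mice. ED50 was derived by log-probit analysis from at least five doses, with 95% limits.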

Mus musculus [12] = assay: Hepatotoxicity in Swiss-Webster Mice Caused by compound at 400 mg/kg (i.p.) (pipernonyl butoxide pretreated animals)dose; 9/10; type: functional; details: route intraperitoneal; procedure, shortened: as §4
[13] = (§8) Hepatotoxicity in Swiss-Webster Mice Caused by compound at 400 mg/kg (i.p.) (cobaltous chloride pretreated animals)dose; type: functional, Mus musculus; details: route intraperitoneal; procedure, shortened: as §5
Mus musculus [14] = assay: as §8; type: functional, organism-based; parameters: dose 400 mg/kg; procedure, shortened: as §5
Mus musculus [15] = assay: as §6; type: functional, organism-based; parameters: dose 400 mg/kg; procedure, shortened: as §3
Mus musculus [16] = assay: as §1; type: functional; details: route intraperitoneal; procedure, shortened: as §2

Compound: CC(=O)Nc1ccc(O)c(C)c1
- Plasma ALT at 24 h (Mus musculus [1]): 3250 mU ml-1
- Survivors at 24 h [2]: 4
- Hepatic necrosis in survivors (Mus musculus [3]): 0
- Survivors at 24 h [4]: 8
- Hepatic necrosis in survivors [5]: 3.5
- Hepatic necrosis in survivors (Mus musculus [6]): 1
- Survivors at 24 h (Mus musculus [7]): 9
- Survivors at 24 h (Mus musculus [8]): 4
- Plasma ALT at 24 h (Mus musculus [9]): 1080 mU ml-1
- Plasma ALT at 24 h (Mus musculus [10]): 83 mU ml-1
- ED50 (Mus musculus [11]): 94.6 mg/kg
- Survivors at 24 h (Mus musculus [12]): 9
- Hepatic necrosis in survivors [13]: 0.56
- Plasma ALT at 24 h (Mus musculus [14]): 345 mU ml-1
- Plasma ALT at 24 h (Mus musculus [15]): 5130 mU ml-1
- Hepatic necrosis in survivors (Mus musculus [16]): 2.75
